In ChEMBL document CHEMBL3804776, “Synthesis and Evaluation of Macrocyclic Peptide Aldehydes as Potent and Selective Inhibitors of the 20S Proteasome” (ACS Med Chem Lett, 2016) one finds Ki, inhibition and Ratio Ki data, which are given here for 6 compounds.

Molecules are shown by their SMILES. Active and inactive are the calls of the source. No cut-off for these calls is given here. Residues, ends and D or L forms follow the SMILES beside them. *: point of attachment. Cbz = O=C(OCc1ccccc1)*

Assay [1] can be described thus: Inhibition of chymotrypsin-like activity of rabbit 20S proteasome using Suc-LLVY-AMC substrate incubated at 37 degC by fluorometric assay. The arrangement: species or system Oryctolagus cuniculus.
Assay [2] is filed under the species Homo sapiens. As to the kind of experiment: Inhibition of chymotrypsin (unknown origin) using Suc-LLVY-AMC as substrate at 100 uM by fluorometric assay. In a few lines:
(§1)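 Fluorometric kinetic enzyme assay run at a single inhibitor concentration of 100 μM. The outcome was scored as whether inhibition occurred at that concentration.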

Assay [3] addresses T1, Cathepsin B (Homo sapiens, UniProt P07858). As to the kind of experiment: Inhibition of human liver cathepsin B using Cbz-RR-AMC as substrate at 100 uM by fluorometric assay. Summed up: as §1
In assay [4] the target is T2, Calpain-2 catalytic subunit (Homo sapiens) (UniProt P17655).
T2 sequence (whole entry): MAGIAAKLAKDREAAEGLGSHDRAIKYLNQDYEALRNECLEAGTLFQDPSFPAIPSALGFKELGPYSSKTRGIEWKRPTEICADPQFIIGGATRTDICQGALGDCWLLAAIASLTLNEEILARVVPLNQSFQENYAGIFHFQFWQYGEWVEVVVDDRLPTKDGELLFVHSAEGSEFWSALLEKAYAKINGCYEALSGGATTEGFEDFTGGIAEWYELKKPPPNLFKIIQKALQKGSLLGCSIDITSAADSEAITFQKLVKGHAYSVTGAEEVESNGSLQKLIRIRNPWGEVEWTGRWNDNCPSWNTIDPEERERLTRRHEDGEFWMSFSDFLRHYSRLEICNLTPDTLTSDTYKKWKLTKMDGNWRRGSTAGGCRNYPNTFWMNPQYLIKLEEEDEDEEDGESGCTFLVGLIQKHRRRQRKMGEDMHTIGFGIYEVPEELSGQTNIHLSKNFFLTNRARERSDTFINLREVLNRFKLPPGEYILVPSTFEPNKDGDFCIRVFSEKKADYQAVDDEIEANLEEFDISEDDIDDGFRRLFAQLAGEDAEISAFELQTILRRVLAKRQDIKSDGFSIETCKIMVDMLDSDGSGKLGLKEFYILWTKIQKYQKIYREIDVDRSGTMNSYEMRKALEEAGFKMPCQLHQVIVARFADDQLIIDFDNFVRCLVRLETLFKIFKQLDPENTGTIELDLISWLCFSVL
As to the kind of experiment: Inhibition of m-calpain (unknown origin) using Suc-LY-AMC as substrate at 100 uM by fluorometric assay. In a few lines: as §1

Assay [5] relates to HeLa. Briefly: Inhibition of 26S proteasome in IL1beta-induced human HeLa cells assessed as reduction in IkappaBalpha degradation at 300 nM to 20 uM preincubated for 2 hrs followed by IL1beta stimulation.
Assay [6] addresses T1, Cathepsin B. Briefly: Inhibition of human liver cathepsin B using Cbz-RR-AMC as substrate by fluorometric assay.
A short description of assay [7]: Inhibition of PGPH-like activity of rabbit 20S proteasome using Cbz-LLE-AMC substrate incubated at 37 degC by fluorometric assay. The arrangement: species or system Oryctolagus cuniculus.
Assay [8] relates to HeLa. Briefly: Inhibition of 26S proteasome in TNFalpha-induced human HeLa cells assessed as reduction in IkappaBalpha degradation at 20 uM preincubated for 2 hrs followed by TNFalpha stimulation by Western blot analysis. The format is cell-based. Summed up:
(§2)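 HeLa cells were preincubated for 2 h with 20 μM compound before TNFα stimulation. IκBα S32/36 phosphorylation and IκBα levels were assessed by Western blot (β-actin loading control). NF-κB DNA binding was measured by electrophoretic mobility shift assay.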
For orientation: Immunoblotting shows a protein as a band on a membrane.

The test system of assay [9] is HeLa. As to the kind of experiment: Inhibition of 26S proteasome in IL1beta-induced human HeLa cells assessed as reduction in IkappaBalpha degradation at 20 uM preincubated for 2 hrs followed by IL1beta stimulation by Western blot analysis. It counts as cell-based. Summed up:
(§3)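 HeLa human cervix carcinoma cells were pretreated with compound at 20 μM for 2 h, then stimulated with IL-1β. Read-outs were Western blot for IκBα phosphorylation (S32/36) and IκBα degradation, with β-actin as loading control, and EMSA for NF-κB DNA binding.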

In assay [10] the target is T3, Calpain-2 catalytic subunit (Homo sapiens, UniProt P17655).
T3 sequence (P17655 whole entry): T2 sequence (whole entry)
Briefly: Inhibition of m-calpain (unknown origin) using Suc-LY-AMC as substrate by fluorometric assay.

Assay [11] deals with HeLa. As to the kind of experiment: Inhibition of 26S proteasome in TNFalpha-induced human HeLa cells assessed as reduction in NFkappaB-DNA binding at 300 nM to 20 uM preincubated for 2 hrs followed by TNFalpha stimulation by EMSA. It counts as cell-based. In a few lines:
(§4)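 Dose-response in HeLa cells: compound at 0.1, 0.3, 1, 3, 10 and 20 μM before TNFα stimulation, with handling as in the single-dose experiment. Accumulation of phospho-IκBα (S32/36) was measured by Western blot with β-actin as loading control. NF-κB DNA binding was measured by EMSA.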

For assay [12], the system named is HeLa. As to the kind of experiment: Inhibition of 26S proteasome in TNFalpha-induced human HeLa cells assessed as phosphorylation of IkappaBalpha at 20 uM preincubated for 2 hrs followed by TNFalpha stimulation by Western blot analysis. The format is cell-based. Summed up: as §2
Assay [13] can be described thus: Selectivity ratio of Ki for human liver cathepsin B to Ki for chymotrypsin-like activity of rabbit 20S proteasome.
For assay [14], the species on record is Oryctolagus cuniculus. Briefly: Inhibition of trypsin-like activity of rabbit 20S proteasome using Cbz-ARR-AMC substrate at 100 uM incubated at 37 degC by fluorometric assay. In a few lines:
as §1

Assay [15] deals with HeLa. Briefly: Inhibition of 26S proteasome in TNFalpha-induced human HeLa cells assessed as accumulation of phosphorylated IkappaBalpha at 300 nM to 20 uM preincubated for 2 hrs followed by TNFalpha stimulation by Western blot analysis. It counts as cell-based. Summed up:
as §4

The subject of assay [16] is HeLa. Briefly: Inhibition of 26S proteasome in IL1beta-induced human HeLa cells assessed as reduction in NFkappaB-DNA binding at 20 uM preincubated for 2 hrs followed by IL1beta stimulation by EMSA. It counts as cell-based. Summed up:
as §3

Assay [17] concerns HeLa. Briefly: Inhibition of 26S proteasome in IL1beta-induced human HeLa cells assessed as phosphorylation of IkappaBalpha at 20 uM preincubated for 2 hrs followed by IL1beta stimulation by Western blot analysis. The format is cell-based. In a few lines:
as §3

Assay [18] is described as follows: Selectivity ratio of Ki for m-calpain (unknown origin) to Ki for chymotrypsin-like activity of rabbit 20S proteasome.
In assay [19] the test system is HeLa. Briefly: Inhibition of 26S proteasome in TNFalpha-induced human HeLa cells assessed as reduction in NFkappaB-DNA binding at 20 uM preincubated for 2 hrs followed by TNFalpha stimulation by EMSA. It counts as cell-based. In a few lines:
as §2
A general note: In EMSA bound probe runs differently from free probe, usually more slowly.

For assay [20], the species on record is Oryctolagus cuniculus. As to the kind of experiment: Inhibition of PGPH-like activity of rabbit 20S proteasome using Cbz-LLE-AMC substrate at 100 uM incubated at 37 degC by fluorometric assay. Summed up: as §1
Assay [21] is described as follows: Inhibition of trypsin-like activity of rabbit 20S proteasome using Cbz-ARR-AMC substrate incubated at 37 degC by fluorometric assay. Set-up: species or system Oryctolagus cuniculus.

Broadly, the Ki is a dissociation constant, usually derived from enzyme kinetics or from competition with a known ligand. Low readings indicate higher affinity, high ones lower affinity. On to `CC(C)C[C@H](NC(=O)[C@H](Cc1ccccc1)NC(=O)c1cnccn1)B(O)O` [BORTEZOMIB], for which the Ki in assay [1] is 24 nM. In addition, the inhibition result in assay [2], in assay [3] and in assay [4] was “inactive” each time.

`CC(C)C[C@@H](C=O)NC(=O)[C@H](CC(C)C)NC(=O)[C@H](CC(C)C)NC(=O)OCc1ccccc1` [MG-132] (Cbz-Leu-Leu-Leu-aldehyde): the inhibition result in assay [5], in assay [8], in assay [9], in [11], in [12] and in assay [15] was “Active” each time. Moreover, the inhibition entry in assay [16], in assay [17] and in assay [19] was “Active” in each case. Moreover, the inhibition constant Ki worked out at 230 nM in [6], 3700 nM in [7], 63.5 nM in assay [1] and 653 nM in assay [10]. Further, the Ratio Ki in assay [13] turned out to be 4; in assay [18], 10. For the same compound, the inhibition entry in assay [2] and in assay [14] was “inactive” throughout.

As for `COc1ccc(C[C@H](NC(=O)[C@H](Cc2ccccc2)NC(=O)OCc2ccccc2)C(=O)N[C@@H](Cc2ccccc2)C(=O)N[C@H](C=O)CC(C)C)cc1` (Cbz-FY(Me)FL-aldehyde), the inhibition constant (Ki) in [6] is 2290 nM; in [1], 28 nM; in assay [10] it was 1710 nM. The values for the Ratio Ki in assay [13] and in [18] were 80 and 61, respectively. The inhibition entry in [2] was “inactive”.

`CC(C)C[C@H](NC(=O)[C@H](CCc1ccccc1)NC(=O)CN1CCOCC1)C(=O)N[C@@H](Cc1ccccc1)C(=O)N[C@@H](CC(C)C)C(=O)[C@@]1(C)CO1` [CARFILZOMIB] showed a Ki in [1] of 25.5 nM. Besides, the inhibition result in assay [2], in [3] and in assay [4] was “inactive” in each case.

`COc1ccc(C[C@@H]2NC(=O)[C@@H](NC(=O)OCc3ccccc3)Cc3ccc([N+](=O)[O-])c(c3)Oc3ccc(cc3)C[C@@H](C(=O)N[C@H](C=O)CC(C)C)NC2=O)cc1`: the inhibition result in assay [5], in [8], in assay [9], in assay [11], in assay [12] and in assay [15] was “Active” throughout. The inhibition entry in assay [16], in [17] and in assay [19] was “Active” each time. Moreover, the inhibition constant (Ki) is 30300 nM in assay [6], 54.5 nM in assay [1] and 2980 nM in [10]. The inhibition result in assay [20], in [2] and in assay [14] was “inactive” throughout. The results for the Ratio Ki in assay [13] and in assay [18] were 550 and 55, respectively.

Turning to `CC(C)C[C@@H](C=O)NC(=O)[C@@H]1Cc2ccc(cc2)Oc2cc(ccc2[N+](=O)[O-])C[C@H](NC(=O)OCc2ccccc2)C(=O)N[C@@H](CC(C)C)C(=O)N1`, the inhibition result in assay [5], in assay [8], in assay [9], in [11], in assay [12] and in assay [15] was “Active” throughout. Further, the inhibition entry in [16], in assay [17] and in assay [19] was “Active” throughout. Moreover, the inhibition constant (Ki) in assay [6] stood at 3050 nM; in assay [1] it was 241 nM; in [10], 2030 nM; in assay [21], 8040 nM. For the same compound, the inhibition result in assay [20] and in [2] was “inactive” in each case. The Ratio Ki in assay [18] was determined as 8.
